Converted amounts (≈) assume the structure as drawn. The source made the active and inactive calls. The rule behind the calls is not given here.

What is called MIC is the lowest concentration that inhibits growth of the organism. Read a high MIC as weaker potency.

Test [1] deals with Escherichia coli. Description: Antibacterial activity against Escherichia coli JM109 carrying pMCL210 by agar dilution method. Format: functional. In short, it runs like this:
(§1)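 Minimal inhibitory concentration (MIC) by agar dilution on Mueller-Hinton agar, following the CLSI protocol. Strains were routinely grown in LB broth at 37°C with shaking.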

Test [2] relates to Escherichia coli. The experiment in a line: Antibacterial activity against Escherichia coli CSH-2 by agar dilution method. It counts as functional. The method in brief: as §1
In test [3] the test system is Escherichia coli. Description: Antibacterial activity against Escherichia coli isolate ARS3 carrying pARS3 by agar dilution method. Format: functional. The method in brief: as §1
For orientation: In agar dilution the substance is mixed into plates at graded concentrations.

The test system of test [4] is Escherichia coli. The experiment in a line: Antibacterial activity against Escherichia coli JM109 carrying pMCL-BE by agar dilution method. It counts as functional. In short, it runs like this:
as §1

In test [5] the test system is Escherichia coli. Description: Antibacterial activity against Escherichia coli CSH-2 carrying Escherichia coli ARS3 pARS3 by agar dilution method. It counts as functional. In short, it runs like this: as §1
The test system of test [6] is Escherichia coli. Description: Antibacterial activity against Escherichia coli (DE3)pLysS carrying pCold-IV by microdilution susceptibility test. Format: functional. On the technique in general: In broth dilution the organism is exposed to a series of concentrations in liquid medium.
The test system of test [7] is Escherichia coli. The experiment in a line: Antibacterial activity against Escherichia coli (DE3)pLysS carrying pCold-NpmA by microdilution susceptibility test. It counts as functional.
The subject of test [8] is Nucleic Acid. The experiment in a line: Binding affinity to 16S rRNA G1494(N7) position in A1408-methylated Escherichia coli JM109 30S sunit at 100 uM by footprint assay. Format: nucleic-acid assay. In short, it runs like this: (§2)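 Aminoglycoside (1–1,000 μM final) was added, 37°C 30 min, then ice 10 min. DMS modification followed at 37°C for 10 min, then quench and rRNA extraction. G1494 protection was read by primer extension.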

Test [9] concerns Nucleic Acid. Description: Binding affinity to 16S rRNA G1494(N7) position in A1408-methylated Escherichia coli JM109 30S sunit at 1000 uM by footprint assay. It counts as nucleic-acid assay. The method in brief:
as §2

The test system of test [10] is Nucleic Acid. The experiment in a line: Binding affinity to 16S rRNA G1494(N7) position in wild type Escherichia coli JM109 30S sunit at 1000 uM by footprint assay. Format: nucleic-acid assay. The method in brief: as §2
Test [11] deals with Nucleic Acid. The experiment in a line: Binding affinity to 16S rRNA G1494(N7) position in wild type Escherichia coli JM109 30S sunit at 100 uM by footprint assay. Format: nucleic-acid assay. The method in brief: as §2
Test [12] relates to Nucleic Acid. The experiment in a line: Binding affinity to 16S rRNA G1494(N7) position in A1408-methylated Escherichia coli JM109 30S sunit by footprint assay. It counts as nucleic-acid assay. In short, it runs like this:
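Aminoglycoside added (final 1 μM to 1,000 μM) for 30 min at 37°C, then 10 min on ice. DMS probing for 10 min at 37°C. The G1494 footprint was read by reverse-transcriptase primer extension.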

For `CN[C@H]1C[C@@H](N)[C@H](O)[C@@H](O[C@@H]2O[C@H](CO)[C@H](O)[C@H]3O[C@@]4(O[C@H]23)O[C@H]([C@H](N)CO)[C@H](O)[C@H](O)[C@H]4O)[C@@H]1O`, the MIC in test [1] stood at 32 µg/mL (≈ 60.7 µM); in test [2] it was 16 µg/mL (≈ 30.3 µM); in test [3], 128 µg/mL (≈ 243 µM); in test [4], 32 µg/mL (≈ 60.7 µM); in test [5], 16 µg/mL (≈ 30.3 µM).
Consider `NCC[C@H](O)C(=O)N[C@@H]1C[C@H](N)[C@@H](O[C@H]2O[C@H](CN)[C@@H](O)[C@H](O)[C@H]2O)[C@H](O)[C@H]1O[C@H]1O[C@H](CO)[C@@H](O)[C@H](N)[C@H]1O` [AMIKACIN], for which the MIC was found to be 0.5 µg/mL (≈ 0.854 µM) in test [1]; 0.13 µg/mL (≈ 0.222 µM) in test [2]; 256 µg/mL (≈ 437 µM) in [3]; 32 µg/mL (≈ 54.6 µM) in test [4]; 16 µg/mL (≈ 27.3 µM) in test [5].
Consider `CN[C@@H]1[C@@H](O[C@H]2O[C@H](CO)[C@@H](N)[C@H](O)[C@H]2O)OC2C[C@@H](N)[C@@H](O[C@H]3[C@H](O)[C@@H](O)[C@H](N)C[C@@H]3N)OC2[C@@H]1O` (stereo not given in full) [APRAMYCIN], for which the MIC in [1] is 2 µg/mL (≈ 3.71 µM); in test [2], 1 µg/mL (≈ 1.85 µM); in test [6], 3.9 µg/mL (≈ 7.23 µM); in test [3] it was > 256 µg/mL; in test [4] it was > 256 µg/mL; in test [5] it was > 256 µg/mL. Besides, the MIC in test [7] is > 1000 µg/mL.
As to `NCC[C@H](O)C(=O)N[C@@H]1C[C@H](N)[C@@H](O[C@H]2O[C@H](CN)CC[C@H]2N)[C@H](O)[C@H]1O[C@H]1O[C@H](CO)[C@@H](O)[C@H](N)[C@H]1O` [ARBEKACIN], the MIC in test [1] amounted to 0.25 µg/mL (≈ 0.452 µM); in [2], 0.13 µg/mL (≈ 0.235 µM); in test [3], 64 µg/mL (≈ 116 µM); in [4], 4 µg/mL (≈ 7.24 µM); in [5] it was 4 µg/mL (≈ 7.24 µM).
For `NC[C@@H]1CC[C@@H](N)[C@@H](O[C@H]2[C@H](O)[C@@H](O[C@H]3O[C@H](CO)[C@@H](O)[C@H](N)[C@H]3O)[C@H](N)C[C@@H]2N)O1` [DIBEKACIN], the MIC was 0.25 µg/mL (≈ 0.554 µM) in test [1]; 0.13 µg/mL (≈ 0.288 µM) in [2]; > 256 µg/mL in test [3]; 128 µg/mL (≈ 283 µM) in test [4]; 128 µg/mL (≈ 283 µM) in test [5].
Regarding `NC[C@@H]1O[C@H](O[C@H]2[C@@H](O)[C@H](O[C@@H]3[C@@H](O)[C@H](N)C[C@H](N)[C@H]3O[C@H]3O[C@H](CN)[C@@H](O)[C@H](O)[C@H]3N)O[C@@H]2CO)[C@H](N)[C@@H](O)[C@@H]1O` [FRAMYCETIN], the outcome in [8] and in test [9] was inactive. Further, the minimum inhibitory concentration (MIC) in [1] is 0.25 µg/mL (≈ 0.407 µM); in test [2], 0.13 µg/mL (≈ 0.212 µM); in test [3] it was > 256 µg/mL; in test [4], 64 µg/mL (≈ 104 µM); in test [5], 64 µg/mL (≈ 104 µM). Also, the outcome in test [10] and in test [11] was Active.
For the compound `CN[C@@H]1[C@@H](O)[C@@H](O[C@@H]2[C@@H](O)[C@H](O[C@H]3O[C@H](CN)[C@@H](O)[C@H](O)[C@H]3O)[C@@H](N)C[C@H]2NC(=O)[C@@H](O)CN)OC[C@]1(C)O` [ISEPAMICIN], the minimum inhibitory concentration (MIC) in [1] was 0.13 µg/mL (≈ 0.228 µM); in [2], 0.13 µg/mL (≈ 0.228 µM); in test [3], > 256 µg/mL; in test [4], 128 µg/mL (≈ 225 µM); in [5], 64 µg/mL (≈ 112 µM).
Consider `NC[C@H]1O[C@H](O[C@H]2[C@H](O)[C@@H](O[C@H]3O[C@H](CO)[C@@H](O)[C@H](N)[C@H]3O)[C@H](N)C[C@@H]2N)[C@H](O)[C@@H](O)[C@@H]1O` [KANAMYCIN], for which the MIC in test [1] was 0.5 µg/mL (≈ 1.03 µM); in [2], 0.25 µg/mL (≈ 0.516 µM); in test [3], > 256 µg/mL; in [4] it was > 256 µg/mL; in test [5], > 256 µg/mL.
Regarding `NC[C@@H]1O[C@H](O[C@H]2[C@@H](O)[C@H](O[C@@H]3[C@@H](O)[C@H](N)C[C@H](N)[C@H]3O[C@H]3O[C@H](CO)[C@@H](O)C[C@H]3N)O[C@@H]2CO)[C@H](N)[C@@H](O)[C@@H]1O[C@H]1O[C@H](CO)[C@@H](O)[C@H](O)[C@@H]1O` [LIVIDOMYCIN], the MIC amounted to 2 µg/mL (≈ 2.63 µM) in test [1]; 0.5 µg/mL (≈ 0.656 µM) in [2]; 256 µg/mL (≈ 336 µM) in [3]; 32 µg/mL (≈ 42 µM) in test [4]; 16 µg/mL (≈ 21 µM) in [5].
For `CCN[C@@H]1C[C@H](N)[C@@H](O[C@H]2OC(CN)=CC[C@H]2N)[C@H](O)[C@H]1O[C@H]1OC[C@](C)(O)[C@H](NC)[C@H]1O` [NETILMICIN] the same measures were 0.13 µg/mL (≈ 0.273 µM), ≤ 0.06 µg/mL, > 256 µg/mL, > 256 µg/mL and > 256 µg/mL.
`NC[C@@H]1O[C@H](O[C@H]2[C@@H](O)[C@H](O[C@@H]3[C@@H](O)[C@H](N)C[C@H](N)[C@H]3O[C@H]3O[C@H](CO)[C@@H](O)[C@H](O)[C@H]3N)O[C@@H]2CO)[C@H](N)[C@@H](O)[C@@H]1O` [PAROMOMYCIN]: the MIC in test [1] is 1 µg/mL (≈ 1.62 µM); in test [2] it was 0.5 µg/mL (≈ 0.812 µM); in test [3], 64 µg/mL (≈ 104 µM); in [4], 4 µg/mL (≈ 6.5 µM); in [5] it was 4 µg/mL (≈ 6.5 µM).
With `NC[C@H]1O[C@H](O[C@H]2[C@H](O[C@@H]3O[C@H](CO)[C@@H](O)[C@H]3O)[C@@H](O)[C@H](N)C[C@@H]2N)[C@H](N)[C@@H](O)[C@@H]1O` [RIBOSTAMYCIN], the result in test [8] and in [9] was inactive. Further, the MIC was 0.5 µg/mL (≈ 1.1 µM) in [1]; 0.25 µg/mL (≈ 0.55 µM) in test [2]; > 256 µg/mL in [3]; > 256 µg/mL in [4]; > 256 µg/mL in test [5]. The result in test [10] and in test [11] was Active.
Take `CN[C@@H]1[C@@H](O)[C@@H](O[C@@H]2[C@@H](O)[C@H](O[C@H]3OC(CN)=CC[C@H]3N)[C@@H](N)C[C@H]2N)OC[C@]1(C)O` [SISOMICIN]: the MIC is 0.13 µg/mL (≈ 0.29 µM) in [1]; ≤ 0.06 µg/mL in test [2]; > 256 µg/mL in test [3]; 256 µg/mL (≈ 572 µM) in test [4]; > 256 µg/mL in test [5].
As for `CN[C@@H]1[C@H](O)[C@H](NC)[C@H]2O[C@@]3(O)C(=O)C[C@@H](C)O[C@H]3O[C@@H]2[C@H]1O` [SPECTINOMYCIN], the MIC is 16 µg/mL (≈ 48.1 µM) in test [1]; 16 µg/mL (≈ 48.1 µM) in test [2]; > 256 µg/mL in [3]; 16 µg/mL (≈ 48.1 µM) in [4]; > 256 µg/mL in [5].
For `CN[C@@H]1[C@H](O[C@H]2[C@H](O[C@H]3[C@H](O)[C@@H](O)[C@H](N=C(N)N)[C@@H](O)[C@@H]3N=C(N)N)O[C@@H](C)[C@]2(O)C=O)O[C@@H](CO)[C@H](O)[C@H]1O` [STREPTOMYCIN], the MIC was determined as 1 µg/mL (≈ 1.72 µM) in test [1]; 1 µg/mL (≈ 1.72 µM) in [2]; 128 µg/mL (≈ 220 µM) in [3]; 1 µg/mL (≈ 1.72 µM) in test [4]; 32 µg/mL (≈ 55 µM) in test [5].
Take `NC[C@H]1O[C@H](O[C@H]2[C@H](O)[C@@H](O[C@H]3O[C@H](CO)[C@@H](O)[C@H](N)[C@H]3O)[C@H](N)C[C@@H]2N)[C@H](N)C[C@@H]1O` [TOBRAMYCIN]: the MIC was 0.13 µg/mL (≈ 0.278 µM) in test [1]; ≤ 0.06 µg/mL in test [2]; > 256 µg/mL in test [3]; 128 µg/mL (≈ 274 µM) in test [4]; 128 µg/mL (≈ 274 µM) in test [5].
In the case of GENTAMICIN, the result in test [8] and in test [9] was inactive. Besides, in test [12], the Activity result was “Dose-dependent effect”. Further, the MIC is 0.13 µg/mL in test [1]; < 0.06 µg/mL in test [2]; > 256 µg/mL in test [3]; 16 µg/mL in test [4]; 128 µg/mL in test [5]. Further, the outcome in [10] and in test [11] was Active.

These data come from ChEMBL document CHEMBL1152454, “Novel plasmid-mediated 16S rRNA m1A1408 methyltransferase, NpmA, found in a clinically isolated Escherichia coli strain resistant to structurally diverse aminoglycosides” (2007).
